{"source": "ChEMBL document CHEMBL1153621", "about": "“Regioselective reaction: synthesis, characterization and pharmacological studies of some new Mannich bases derived from 1,2,4-triazoles” (2009)", "data": [{"test_system": "Pseudomonas aeruginosa", "experiment": "Antibacterial activity against Pseudomonas aeruginosa after 16 to 18 hrs by serial dilution method", "type": "functional", "summary_of_the_method": "(§1)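 MIC by serial dilution: compound dissolved in serially diluted DMF, a standard drop of prepared culture added to each dilution, incubated 16–18 h at 37 °C; MIC taken as the endpoint.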", "units": {"MIC": "mg/L"}, "values": [{"smiles": "Cc1ccc(-c2n[nH]cc2/C=N/n2c(-c3ccccc3)nn(CN3CCN(C)CC3)c2=S)cc1", "MIC": 3}, {"smiles": "CCCc1nn(CN2CCN(C)CC2)c(=S)n1/N=C/c1c[nH]nc1-c1ccc(Cl)cc1", "MIC": 3}, {"smiles": "COc1ccc(-c2n[nH]cc2/C=N/n2c(C)nn(CN3CCN(C)CC3)c2=S)cc1", "MIC": 1.5}, {"smiles": "Cc1n[nH]cc1/C=N/n1c(-c2ccccc2)nn(CN2CCN(C)CC2)c1=S", "MIC": 12.5}, {"smiles": "CCCc1nn(CN2CCN(C)CC2)c(=S)n1/N=C/c1c[nH]nc1-c1ccc(OC)cc1", "MIC": 6}, {"smiles": "Cc1ccc(-c2n[nH]cc2/C=N/n2c(C)nn(CN3CCN(C)CC3)c2=S)cc1", "MIC": 12.5}, {"smiles": "CCCc1nn(CN2CCN(C)CC2)c(=S)n1/N=C/c1c[nH]nc1-c1ccccc1", "MIC": 12.5}, {"smiles": "Cc1n[nH]cc1/C=N/n1c(C)nn(CN2CCN(C)CC2)c1=S", "MIC": 6}, {"smiles": "COc1ccc(-c2n[nH]cc2/C=N/n2c(-c3ccccc3)nn(CN3CCN(C)CC3)c2=S)cc1", "MIC": 3}, {"smiles": "Cc1nn(CN2CCN(C)CC2)c(=S)n1/N=C/c1c[nH]nc1-c1ccccc1", "MIC": 6}, {"smiles": "CCCc1nn(CN2CCN(C)CC2)c(=S)n1/N=C/c1c[nH]nc1-c1ccc(C)cc1", "MIC": 6}, {"smiles": "CN1CCN(Cn2nc(-c3ccccc3)n(/N=C/c3c[nH]nc3-c3ccccc3)c2=S)CC1", "MIC": 6}, {"smiles": "NC(=O)N/N=C/c1ccc([N+](=O)[O-])o1", "note": "[NITROFURAZONE]", "MIC": 12.5}]}, {"test_system": "Escherichia coli", "experiment": "Antibacterial activity against Escherichia coli after 16 to 18 hrs by serial dilution method", "type": "functional", "summary_of_the_method": "as §1", "units": {"MIC": "mg/L"}, "values": [{"smiles": "Cc1ccc(-c2n[nH]cc2/C=N/n2c(-c3ccccc3)nn(CN3CCN(C)CC3)c2=S)cc1", "MIC": 6}, {"smiles": "CCCc1nn(CN2CCN(C)CC2)c(=S)n1/N=C/c1c[nH]nc1-c1ccc(Cl)cc1", "MIC": 3}, {"smiles": "COc1ccc(-c2n[nH]cc2/C=N/n2c(C)nn(CN3CCN(C)CC3)c2=S)cc1", "MIC": 6}, {"smiles": "Cc1n[nH]cc1/C=N/n1c(-c2ccccc2)nn(CN2CCN(C)CC2)c1=S", "MIC": 6}, {"smiles": "CCCc1nn(CN2CCN(C)CC2)c(=S)n1/N=C/c1c[nH]nc1-c1ccc(OC)cc1", "MIC": 12.5}, {"smiles": "Cc1ccc(-c2n[nH]cc2/C=N/n2c(C)nn(CN3CCN(C)CC3)c2=S)cc1", "MIC": 6}, {"smiles": "CCCc1nn(CN2CCN(C)CC2)c(=S)n1/N=C/c1c[nH]nc1-c1ccccc1", "MIC": 12.5}, {"smiles": "Cc1n[nH]cc1/C=N/n1c(C)nn(CN2CCN(C)CC2)c1=S", "MIC": 6}, {"smiles": "COc1ccc(-c2n[nH]cc2/C=N/n2c(-c3ccccc3)nn(CN3CCN(C)CC3)c2=S)cc1", "MIC": 6}, {"smiles": "Cc1nn(CN2CCN(C)CC2)c(=S)n1/N=C/c1c[nH]nc1-c1ccccc1", "MIC": 12.5}, {"smiles": "CCCc1nn(CN2CCN(C)CC2)c(=S)n1/N=C/c1c[nH]nc1-c1ccc(C)cc1", "MIC": 6}, {"smiles": "CN1CCN(Cn2nc(-c3ccccc3)n(/N=C/c3c[nH]nc3-c3ccccc3)c2=S)CC1", "MIC": 6}, {"smiles": "NC(=O)N/N=C/c1ccc([N+](=O)[O-])o1", "note": "[NITROFURAZONE]", "MIC": 6}]}, {"test_system": "Bacillus subtilis", "experiment": "Antibacterial activity against Bacillus subtilis after 16 to 18 hrs by serial dilution method", "type": "functional", "summary_of_the_method": "as §1", "units": {"MIC": "mg/L"}, "values": [{"smiles": "Cc1ccc(-c2n[nH]cc2/C=N/n2c(-c3ccccc3)nn(CN3CCN(C)CC3)c2=S)cc1", "MIC": 12.5}, {"smiles": "CCCc1nn(CN2CCN(C)CC2)c(=S)n1/N=C/c1c[nH]nc1-c1ccc(Cl)cc1", "MIC": 3}, {"smiles": "COc1ccc(-c2n[nH]cc2/C=N/n2c(C)nn(CN3CCN(C)CC3)c2=S)cc1", "MIC": 6}, {"smiles": "Cc1n[nH]cc1/C=N/n1c(-c2ccccc2)nn(CN2CCN(C)CC2)c1=S", "MIC": 12.5}, {"smiles": "CCCc1nn(CN2CCN(C)CC2)c(=S)n1/N=C/c1c[nH]nc1-c1ccc(OC)cc1", "MIC": 12.5}, {"smiles": "Cc1ccc(-c2n[nH]cc2/C=N/n2c(C)nn(CN3CCN(C)CC3)c2=S)cc1", "MIC": 6}, {"smiles": "CCCc1nn(CN2CCN(C)CC2)c(=S)n1/N=C/c1c[nH]nc1-c1ccccc1", "MIC": 6}, {"smiles": "Cc1n[nH]cc1/C=N/n1c(C)nn(CN2CCN(C)CC2)c1=S", "MIC": 6}, {"smiles": "COc1ccc(-c2n[nH]cc2/C=N/n2c(-c3ccccc3)nn(CN3CCN(C)CC3)c2=S)cc1", "MIC": 6}, {"smiles": "Cc1nn(CN2CCN(C)CC2)c(=S)n1/N=C/c1c[nH]nc1-c1ccccc1", "MIC": 6}, {"smiles": "CCCc1nn(CN2CCN(C)CC2)c(=S)n1/N=C/c1c[nH]nc1-c1ccc(C)cc1", "MIC": 12.5}, {"smiles": "CN1CCN(Cn2nc(-c3ccccc3)n(/N=C/c3c[nH]nc3-c3ccccc3)c2=S)CC1", "MIC": 12.5}, {"smiles": "NC(=O)N/N=C/c1ccc([N+](=O)[O-])o1", "note": "[NITROFURAZONE]", "MIC": 12.5}]}, {"test_system": "Staphylococcus aureus", "experiment": "Antibacterial activity against Staphylococcus aureus after 16 to 18 hrs by serial dilution method", "type": "functional", "summary_of_the_method": "as §1", "units": {"MIC": "mg/L"}, "values": [{"smiles": "Cc1ccc(-c2n[nH]cc2/C=N/n2c(-c3ccccc3)nn(CN3CCN(C)CC3)c2=S)cc1", "MIC": 6}, {"smiles": "CCCc1nn(CN2CCN(C)CC2)c(=S)n1/N=C/c1c[nH]nc1-c1ccc(Cl)cc1", "MIC": 3}, {"smiles": "COc1ccc(-c2n[nH]cc2/C=N/n2c(C)nn(CN3CCN(C)CC3)c2=S)cc1", "MIC": 6}, {"smiles": "Cc1n[nH]cc1/C=N/n1c(-c2ccccc2)nn(CN2CCN(C)CC2)c1=S", "MIC": 12.5}, {"smiles": "CCCc1nn(CN2CCN(C)CC2)c(=S)n1/N=C/c1c[nH]nc1-c1ccc(OC)cc1", "MIC": 6}, {"smiles": "Cc1ccc(-c2n[nH]cc2/C=N/n2c(C)nn(CN3CCN(C)CC3)c2=S)cc1", "MIC": 12.5}, {"smiles": "CCCc1nn(CN2CCN(C)CC2)c(=S)n1/N=C/c1c[nH]nc1-c1ccccc1", "MIC": 6}, {"smiles": "Cc1n[nH]cc1/C=N/n1c(C)nn(CN2CCN(C)CC2)c1=S", "MIC": 12.5}, {"smiles": "COc1ccc(-c2n[nH]cc2/C=N/n2c(-c3ccccc3)nn(CN3CCN(C)CC3)c2=S)cc1", "MIC": 6}, {"smiles": "Cc1nn(CN2CCN(C)CC2)c(=S)n1/N=C/c1c[nH]nc1-c1ccccc1", "MIC": 6}, {"smiles": "CCCc1nn(CN2CCN(C)CC2)c(=S)n1/N=C/c1c[nH]nc1-c1ccc(C)cc1", "MIC": 6}, {"smiles": "CN1CCN(Cn2nc(-c3ccccc3)n(/N=C/c3c[nH]nc3-c3ccccc3)c2=S)CC1", "MIC": 6}, {"smiles": "NC(=O)N/N=C/c1ccc([N+](=O)[O-])o1", "note": "[NITROFURAZONE]", "MIC": 12.5}]}, {"test_system": "Candida albicans", "experiment": "Antifungal activity against Candida albicans after 16 to 18 hrs by serial dilution method", "type": "functional", "summary_of_the_method": "as §1", "units": {"MIC": "mg/L"}, "values": [{"smiles": "Cc1ccc(-c2n[nH]cc2/C=N/n2c(-c3ccccc3)nn(CN3CCN(C)CC3)c2=S)cc1", "MIC": 3}, {"smiles": "CCCc1nn(CN2CCN(C)CC2)c(=S)n1/N=C/c1c[nH]nc1-c1ccc(Cl)cc1", "MIC": 3}, {"smiles": "COc1ccc(-c2n[nH]cc2/C=N/n2c(C)nn(CN3CCN(C)CC3)c2=S)cc1", "MIC": 6}, {"smiles": "Cc1n[nH]cc1/C=N/n1c(-c2ccccc2)nn(CN2CCN(C)CC2)c1=S", "MIC": 6}, {"smiles": "CCCc1nn(CN2CCN(C)CC2)c(=S)n1/N=C/c1c[nH]nc1-c1ccc(OC)cc1", "MIC": 6}, {"smiles": "Cc1ccc(-c2n[nH]cc2/C=N/n2c(C)nn(CN3CCN(C)CC3)c2=S)cc1", "MIC": 6}, {"smiles": "CCCc1nn(CN2CCN(C)CC2)c(=S)n1/N=C/c1c[nH]nc1-c1ccccc1", "MIC": 6}, {"smiles": "Cc1n[nH]cc1/C=N/n1c(C)nn(CN2CCN(C)CC2)c1=S", "MIC": 6}, {"smiles": "COc1ccc(-c2n[nH]cc2/C=N/n2c(-c3ccccc3)nn(CN3CCN(C)CC3)c2=S)cc1", "MIC": 6}, {"smiles": "Cc1nn(CN2CCN(C)CC2)c(=S)n1/N=C/c1c[nH]nc1-c1ccccc1", "MIC": 6}, {"smiles": "CCCc1nn(CN2CCN(C)CC2)c(=S)n1/N=C/c1c[nH]nc1-c1ccc(C)cc1", "MIC": 6}, {"smiles": "CN1CCN(Cn2nc(-c3ccccc3)n(/N=C/c3c[nH]nc3-c3ccccc3)c2=S)CC1", "MIC": 6}, {"smiles": "OC(Cn1cncn1)(Cn1cncn1)c1ccc(F)cc1F", "note": "[FLUCONAZOLE]", "MIC": 6}]}]}
